An excerpt weighted towards active compounds, which were near 0.99% of everything screened.
DYRK1A inh: inhibitors of rat Dyrk1A kinase; Q63470; ADP-Glo luminescence, NFATc1 peptide; inhibition, % at 12.5 µM; 310,000 compounds, 0.43% hits; in the data active = inhibition above about 50%;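 also: plate controls were vehicle with enzyme for no effect and no enzyme for full effect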
AI-2 QS mod: Vibrio harveyi AI-2 quorum sensing modulation; 300,000 compounds, 0.4% hits; Vibrio harveyi JMH597 AI-2 luminescence/OD600 ratio, 9 h; hits give low values; strain lacks LuxN and CqsS sensors; 0 = neutral-control median; activity change, % at 7.5 µM; in the data active = activity change below about -75%, passing the limit was not always enough; inconclusive = no clear call, values can overlap the other calls;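 also: luminescence divided by OD600 gain over 9 h not by final OD600 alone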
GSK3A inh: human GSK-3 alpha kinase inhibition; AID 2650; P49840; inhibition, % at 10 µM; 320,000 compounds, 0.1% hits; ADP-Glo luminescence, 60 min;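 active = more than half of replicates show inhibition above 20%; inconclusive = some but at most half of replicates above 20% inhibition; inactive = no replicate shows inhibition above 20%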;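 also: GST-tagged GSK-3 alpha with peptide substrate and 25 µM ATP; 0% = DMSO neutral wells and 100% = GW8510 positive control wells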
Rce1 inh: yeast Ras-converting enzyme inhibition; calls only; 290,000 compounds, 0.27% hits; yeast membranes, quenched prenylated peptide cleavage fluorescence;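 active = fall in fluorescence gain of 50% or more versus controls, with final raw signal at or below 3038400; inconclusive = same 50% fall but final raw signal above 3038400; inactive = fall in fluorescence gain under 50%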;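 also: plate controls were neutral control wells for no effect and wells lacking membranes for full effect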
STK33 kinase inh: blocks human STK33 kinase activity; Q9BYT3; purified STK33, MBP phosphorylation, ADP-Glo luminescence; inhibition, % at 10 µM; 320,000 compounds, 0.073% hits;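 active = inhibition at or above 25%, using the most active replicate where run in duplicate; inactive = inhibition below 25%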
GSK3beta inhib: inhibitors of human GSK3beta kinase. P49841. GST-GSK3beta kinase, ADP-Glo luminescence, 60 min; hits give low values. activity score (negative = inhibition), % at 10 µM. 300,000 compounds, 0.038% hits. AID 2097;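 active = more than half of replicate wells score below -50%, meaning over 50% inhibition versus plate controls; inconclusive = some replicates but at most half score below -50%; inactive = no replicate scores below -50%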;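 also: 0% = median DMSO wells and -100% = median GW8510 positive control wells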
Target sequence (P49841 whole entry, looked up): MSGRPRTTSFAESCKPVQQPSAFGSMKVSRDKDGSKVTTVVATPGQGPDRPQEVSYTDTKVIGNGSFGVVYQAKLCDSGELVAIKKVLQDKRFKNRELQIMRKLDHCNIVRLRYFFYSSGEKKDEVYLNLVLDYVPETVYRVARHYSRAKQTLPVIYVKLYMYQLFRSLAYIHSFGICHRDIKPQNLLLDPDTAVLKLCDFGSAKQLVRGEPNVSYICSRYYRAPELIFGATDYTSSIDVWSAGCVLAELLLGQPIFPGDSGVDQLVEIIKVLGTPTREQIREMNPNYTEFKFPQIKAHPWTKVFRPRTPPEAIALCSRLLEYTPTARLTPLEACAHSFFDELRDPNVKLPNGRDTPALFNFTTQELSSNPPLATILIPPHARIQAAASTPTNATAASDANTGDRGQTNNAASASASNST
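Test system: GST-tagged human GSK3beta kinase, cell-free; evaluation: activity score scaled between in-plate DMSO and GW8510 controls; measured by: ADP-Glo luminescence; incubation: 60 min reaction, RT; benchmarks: DMSO and 20 µM GW8510; reagent: peptide substrate plus 25 µM ATP (final); medium: Tris/MgCl2 kinase buffer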
JMH597 growth: retest: blocks Vibrio harveyi JMH597 growth. 750 compounds, 1% hits. shares compounds with AI-2 QS mod. AID 2726. growth inhibition, % at 7.5 µM. OD600 absorbance, 9 h; lacks LuxN and CqsS sensors;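 active = every replicate shows growth inhibition above 50%; inconclusive = at least half, but not all, replicates pass that cutoff; inactive = fewer than half of replicates pass it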
BB721 const-QS lum: retest counter-screen: luminescence loss in constitutive-on quorum sensing strain BB721. shares compounds with AI-2 QS mod. Vibrio harveyi BB721 luminescence, 9 h. inhibition, % at 7.5 µM. 750 compounds, 95% hits. AID 2727;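 active = inhibition above about 80% in every replicate, not just on average, limit read from the data; inconclusive = at least half of replicates past the limit, but not all; inactive = fewer than half of replicates past the limit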
BB721 growth rt: retest: inhibitors of Vibrio harveyi BB721 growth; shares compounds with AI-2 QS mod; OD600 absorbance, 9 h; growth inhibition, % at 7.5 µM; 750 compounds, 3% hits; AID 2728;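 active = every replicate shows growth inhibition above 50%; inconclusive = at least half but not all replicates above 50% inhibition; inactive = under half of replicates above 50% inhibition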
AI-2 QS JMH597: Vibrio harveyi AI-2 signaling luminescence modulation – JMH597 strain, confirmation. shares compounds with AI-2 QS mod. Vibrio harveyi JMH597 AI-2 quorum sensing luminescence, 9 h; luxN and CqsS knockout, AI-2 only. inhibition, % at 7.5 µM. 750 compounds, 97% hits;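 active = every replicate shows more than 75% inhibition of signal versus neutral control wells; inconclusive = half to three quarters of replicates exceed 75% inhibition; inactive = fewer than half of replicates exceed 75% inhibition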
An asterisk follows results filed as active; i = inactive; ? = inconclusive; · = no result shown.

SMILES	DYRK1A inh	AI-2 QS mod	GSK3A inh	Rce1 inh	STK33 kinase inh	GSK3beta inhib	JMH597 growth	BB721 const-QS lum	BB721 growth rt	AI-2 QS JMH597
C=CCn1c(=S)[nH]c2cc(C(=O)Nc3ccc(F)cc3)ccc2c1=O	2	·	-1	·	0	·	·	·	·	·
c1ccc(OCc2nc(-c3cccs3)no2)cc1	-10	-84*	-7	i	-2	1	24	96*	11	97*
O=C(O)c1ccc(N/N=C/c2cc3c(cc2[N+](=O)[O-])OCO3)cc1	·	?	5	i	0	-1	26	93*	15	94*
CNc1nc(SCC(=O)Nc2ccc(Cl)c(Cl)c2)nc(N2CCOCC2)n1	0	?	-2	i	0	1	-13	-13	-22	-2
NC1=NC(=O)/C(=C\c2ccco2)S1	47	26	3	i	3	-1	·	·	·	·
COc1ccc(CCC(=O)NCCS(=O)(=O)N2CCN(c3ccccc3OC)CC2)cc1	-5	1	0	i	2	3	·	·	·	·
O=C(COc1ccccc1)NCC(=O)Nc1ccc(S(=O)(=O)NCc2ccco2)cc1	4	26	-5	i	-2	0	·	·	·	·
CCOC(=O)C1=C(C)NC(=S)NC1C (stereo not drawn)	-5	-82*	-2	i	-1	1	27	56	31	72
Cc1nnsc1C(=O)N/N=C/c1c(F)cccc1Cl	-13	15	-2	i	-1	2	·	·	·	·
O=C(O)CCSc1nnc(SCC(=O)NC2CCS(=O)(=O)C2)s1 (stereo not drawn)	-5	·	5	·	0	·	·	·	·	·
CC(=O)c1cccc(NC(=O)COC(=O)c2n[nH]c3ccccc23)c1	·	-81*	-4	i	-1	0	11	95*	-3	97*
O=C(COc1ccccc1)Nc1ccc(S(=O)(=O)NCc2ccco2)cc1	-8	-97*	-1	i	0	1	13	100*	-57	100*
CC(NC(C)c1ccccc1Cl)C(=O)Nc1cccc(S(=O)(=O)N2CCCCC2)c1 (stereo not drawn)	5	·	1	·	-1	·	·	·	·	·
Clc1ccc(-c2cc(COc3ccccc3)on2)cc1	-1	?	0	i	-3	-1	·	·	·	·
CC1(c2ccccc2)NC(=O)N(CC(=O)Nc2ccc3c(c2)OCO3)C1=O (stereo not drawn)	0	-95*	-2	i	0	0	-10	96*	-14	98*
CSCCC1NC(=O)N(CC(=O)Nc2ccc(N3CCCCC3)cc2)C1=O (stereo not drawn)	-1	-82*	-4	i	0	-2	-2	91*	-11	95*
Clc1cccc(OCc2nc(-c3ccncc3)no2)c1	-16	-88*	·	i	·	0	10	96*	-11	97*
CCOC(=O)N1CCN(C(=O)CCc2ccc(S(=O)(=O)NC(C)(C)C)cc2)CC1	4	10	-1	i	-1	-4	·	·	·	·
Cn1c(C(=O)N2CCN(c3ncccn3)CC2)cc2c(=O)n(C)c3ccccc3c21	15	22	·	i	0	-1	·	·	·	·
Cc1ccc(CNC(=O)Nc2ccccc2)cc1	1	-91*	1	i	0	5	-6	97*	4	97*
CC(=O)c1ccc(S(=O)(=O)N2CCC3(CC2)CC(=O)c2ccccc2O3)cc1	·	15	-2	i	-1	0	·	·	·	·
O=C(CCc1ccccc1)Nc1ccc(S(=O)(=O)Nc2nccs2)cc1	11	-85*	-3	i	0	5	18	89*	8	93*
c1ccc(-c2noc(CSc3nc4ccccc4o3)n2)cc1	-4	?	0	i	-1	-1	-3	87*	-34	94*
COc1cc(CC(=O)OCC(=O)c2ccc(F)cc2)cc(OC)c1OC	5	·	3	·	-1	·	·	·	·	·
COc1cc(NC(=O)CN2C(=O)NC(c3ccccc3)(c3ccccc3)C2=O)cc(OC)c1	-5	-89*	2	i	0	3	36	22	14	44
SMILES	DYRK1A inh	AI-2 QS mod	GSK3A inh	Rce1 inh	STK33 kinase inh	GSK3beta inhib	JMH597 growth	BB721 const-QS lum	BB721 growth rt	AI-2 QS JMH597
c1ccc(CSc2nnc(-c3ccco3)o2)cc1	0	-87*	4	i	1	-3	15	95*	0	96*
Cc1ccc(CNC(=O)Nc2ccc(Cl)cc2)cc1	-2	-83*	-1	i	0	0	-22	86*	-21	90*
CC(C)(C)c1ccc(C2(C)NC(=O)N(CC(=O)Nc3ccc4c(c3)OCO4)C2=O)cc1 (stereo not drawn)	3	-60	-1	i	1	1	·	·	·	·
CO/N=C/c1ccc(Sc2ccc(C)cc2)c([N+](=O)[O-])c1	0	21	·	i	-2	0	·	·	·	·
CCN(CC)S(=O)(=O)c1cccc(-c2n[nH]c(=S)n2CC(C)C)c1	-6	16	4	i	-2	3	·	·	·	·
CC[C@]1(C(=O)OC)[C@H]2C(=O)N(C)C(=O)[C@H]2[C@H]2CN=C(SCc3ccc(C)cc3)N21	-1	·	·	·	·	·	·	·	·	·
O=C(c1cc(-c2ccc(O)cc2)on1)N1CCCCCC1	6	-78*	2	i	1	-1	3	93*	-5	96*
Nc1nonc1-n1nnc(C(=O)N/N=C/c2ccccc2)c1CSc1ccccc1	·	5	1	·	-1	0	·	·	·	·
COc1cc(C(=O)NCC(=O)N2CCN(S(=O)(=O)c3cc(C)ccc3C)CC2)cc(OC)c1OC	-1	28	-1	i	-3	1	·	·	·	·
COc1ccc(CNC(=O)c2cc(-c3cc(C)ccc3O)n[nH]2)cc1	-7	-79*	1	i	-1	-7	-33	?	-13	84*
CC1=C(C)CC(C(=O)NCc2cccc(Cl)c2)C(C(=O)O)C1 (stereo not drawn)	·	20	-2	i	-2	2	·	·	·	·
O=C(/C=C/c1cccs1)NCc1ccccc1	·	-90*	1	i	0	2	9	97*	5	97*
O=C(O)c1ccc(NCc2ccc(Br)cc2)cc1	-10	-96*	-2	i	-1	3	-8	100*	12	100*
CCCCCC(=O)NC(=S)Nc1ccc2oc(=O)ccc2c1	3	-90*	9	i	-3	-2	19	99*	40	98*
O=[N+]([O-])c1ccc(N/N=C/c2cccc(O)c2O)cc1	-2	-82*	0	i	0	-1	33	93*	16	96*

Assay outcomes: PubChem BioAssay, Broad Institute
